What was measured:
Liver carboxylesterase 1 [1] = target: T1, Liver carboxylesterase 1 (Oryctolagus cuniculus, UniProt P12337); assay: Inhibition constant against rabbit liver carboxylesterase using CPT-11
T1 sequence (P12337 whole entry): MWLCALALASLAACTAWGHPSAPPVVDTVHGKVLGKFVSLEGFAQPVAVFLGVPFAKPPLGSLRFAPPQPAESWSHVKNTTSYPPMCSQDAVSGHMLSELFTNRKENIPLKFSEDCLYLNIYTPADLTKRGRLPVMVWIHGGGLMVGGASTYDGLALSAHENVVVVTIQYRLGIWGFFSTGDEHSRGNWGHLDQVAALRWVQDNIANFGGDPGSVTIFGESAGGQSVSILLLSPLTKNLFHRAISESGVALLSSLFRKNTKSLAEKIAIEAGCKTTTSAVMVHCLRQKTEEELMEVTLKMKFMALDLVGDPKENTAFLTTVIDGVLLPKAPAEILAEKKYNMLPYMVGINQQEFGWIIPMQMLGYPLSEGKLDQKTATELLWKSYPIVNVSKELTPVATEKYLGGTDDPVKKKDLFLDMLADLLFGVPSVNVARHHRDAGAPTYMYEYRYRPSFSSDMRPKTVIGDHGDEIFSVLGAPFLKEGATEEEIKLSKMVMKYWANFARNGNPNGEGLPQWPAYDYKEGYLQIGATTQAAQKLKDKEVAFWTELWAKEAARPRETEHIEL
How it was run: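 Purified rabbit CE was used with CPT-11 as the substrate. CPT-11 and SN-38 were quantified by HPLC with fluorescence detection.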

Liver carboxylesterase 1 [2] = target: T1, Liver carboxylesterase 1; assay: Inhibition constant against rabbit liver carboxylesterase using 4-MUA (4-methylumbelliferone acetate)
How it was run: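 Pure enzyme (hCE1 or rabbit CE) was incubated with 0.75 mM 4-methylumbelliferone acetate in 50 mM Hepes, pH 7.4. 4-Methylumbelliferone release was read fluorimetrically (excitation 365 nm, emission 460 nm) over 1 min, where the rate was linear. Inhibitor dilution series were run, and Ki was obtained by fitting fractional inhibition to a partially competitive inhibition equation.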

Liver carboxylesterase 1 [3] = target: T2, Liver carboxylesterase 1 (Homo sapiens, UniProt P23141); assay: Inhibition constant against human liver carboxylesterase 1 using o-NPA (nitrophenyl acetate)
T2 sequence (P23141 whole entry): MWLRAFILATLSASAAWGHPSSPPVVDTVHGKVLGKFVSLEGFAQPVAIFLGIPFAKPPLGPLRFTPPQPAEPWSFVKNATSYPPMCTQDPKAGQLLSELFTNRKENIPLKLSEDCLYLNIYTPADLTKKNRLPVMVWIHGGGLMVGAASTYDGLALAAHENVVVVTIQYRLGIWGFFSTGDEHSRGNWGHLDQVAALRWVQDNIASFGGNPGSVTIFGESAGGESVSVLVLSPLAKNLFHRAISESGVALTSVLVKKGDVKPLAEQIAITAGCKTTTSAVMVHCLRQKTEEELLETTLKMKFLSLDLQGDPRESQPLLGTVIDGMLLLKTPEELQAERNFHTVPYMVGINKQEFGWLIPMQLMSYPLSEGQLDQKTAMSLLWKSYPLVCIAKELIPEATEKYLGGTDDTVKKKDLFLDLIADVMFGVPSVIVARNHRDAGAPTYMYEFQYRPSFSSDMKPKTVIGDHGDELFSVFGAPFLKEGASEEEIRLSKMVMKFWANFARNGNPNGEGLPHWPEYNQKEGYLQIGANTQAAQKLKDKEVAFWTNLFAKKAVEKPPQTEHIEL
How it was run: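 Purified hCE1 was assayed in multiwell plates with 3 mM o-nitrophenyl acetate, with enzyme added last. Absorbance change at 420 nm was read every 15 s for 5 min and compared with no-inhibitor wells. Inhibitor concentrations started at 1 pM, and assays were run in duplicate with 50 µM BNPP and DMSO/no-enzyme controls. Ki came from fitting to a partially competitive inhibition equation.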

Liver carboxylesterase 1 [4] = target: T2, Liver carboxylesterase 1; assay: Inhibition constant against human liver carboxylesterase 1 using 4-MUA (4-methylumbelliferone acetate)
How it was run: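 Pure enzyme (hCE1 or rabbit CE) was incubated with 0.75 mM 4-methylumbelliferone acetate in 50 mM Hepes, pH 7.4. Inhibitor dilution series were run, and Ki was obtained by fitting fractional inhibition to a partially competitive inhibition equation.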

Liver carboxylesterase 1 [5] = target: T1, Liver carboxylesterase 1; assay: Inhibition constant against rabbit liver carboxylesterase (rCE) using nitrophenyl acetate (o-NPA) as substrate
How it was run: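 Pure rCE prepared per earlier work. Spectrophotometric multiwell assay with 3mM o-NPA. Inhibitor and substrate were dispensed first, then enzyme was added. A420 was read every 15 s for 5 min and compared with no-inhibitor wells. Inhibitor range started at 1 pM. Duplicates, with 50 µM BNPP and DMSO/no-enzyme controls. Ki came from a partially competitive inhibition equation fit.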

Acetylcholinesterase = Acetylcholinesterase (Homo sapiens, UniProt P22303); assay: Inhibition constant against human Acetylcholinesterase (hAcChE) using acetylthiocholine (AcTCh) as substrate
Cocaine esterase = target: T3, Cocaine esterase (Homo sapiens, UniProt O00748); assay: Inhibition constant against human intestinal carboxylesterase 2 (hiCE) using nitrophenyl acetate (o-NPA) as substrate
T3 sequence (O00748 whole entry): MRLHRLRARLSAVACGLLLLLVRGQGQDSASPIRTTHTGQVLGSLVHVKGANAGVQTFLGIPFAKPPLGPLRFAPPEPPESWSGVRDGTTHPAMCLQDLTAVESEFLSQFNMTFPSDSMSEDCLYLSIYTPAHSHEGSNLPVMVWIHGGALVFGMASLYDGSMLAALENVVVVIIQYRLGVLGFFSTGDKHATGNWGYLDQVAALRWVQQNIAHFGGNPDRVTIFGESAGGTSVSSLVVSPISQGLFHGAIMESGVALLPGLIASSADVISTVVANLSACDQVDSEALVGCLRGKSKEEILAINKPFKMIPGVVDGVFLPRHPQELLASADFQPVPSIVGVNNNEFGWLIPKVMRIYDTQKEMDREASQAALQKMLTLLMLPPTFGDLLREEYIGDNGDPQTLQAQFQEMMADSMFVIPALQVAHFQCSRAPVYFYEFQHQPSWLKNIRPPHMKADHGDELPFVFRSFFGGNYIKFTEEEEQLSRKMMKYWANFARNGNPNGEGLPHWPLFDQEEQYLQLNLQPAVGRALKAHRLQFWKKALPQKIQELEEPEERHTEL

Liver carboxylesterase 1 [6] = target: T2, Liver carboxylesterase 1; assay: Inhibition constant against human liver carboxylesterase 1 (hCE1) using nitrophenyl acetate (o-NPA) as substrate
Cholinesterase = Cholinesterase (Homo sapiens, UniProt P06276); assay: Inhibition constant against human Butyrylcholinesterase (hBuChE) using butyrylthiocholine (BuTCh) as substrate
Chain of Cholinesterase (P06276 whole entry): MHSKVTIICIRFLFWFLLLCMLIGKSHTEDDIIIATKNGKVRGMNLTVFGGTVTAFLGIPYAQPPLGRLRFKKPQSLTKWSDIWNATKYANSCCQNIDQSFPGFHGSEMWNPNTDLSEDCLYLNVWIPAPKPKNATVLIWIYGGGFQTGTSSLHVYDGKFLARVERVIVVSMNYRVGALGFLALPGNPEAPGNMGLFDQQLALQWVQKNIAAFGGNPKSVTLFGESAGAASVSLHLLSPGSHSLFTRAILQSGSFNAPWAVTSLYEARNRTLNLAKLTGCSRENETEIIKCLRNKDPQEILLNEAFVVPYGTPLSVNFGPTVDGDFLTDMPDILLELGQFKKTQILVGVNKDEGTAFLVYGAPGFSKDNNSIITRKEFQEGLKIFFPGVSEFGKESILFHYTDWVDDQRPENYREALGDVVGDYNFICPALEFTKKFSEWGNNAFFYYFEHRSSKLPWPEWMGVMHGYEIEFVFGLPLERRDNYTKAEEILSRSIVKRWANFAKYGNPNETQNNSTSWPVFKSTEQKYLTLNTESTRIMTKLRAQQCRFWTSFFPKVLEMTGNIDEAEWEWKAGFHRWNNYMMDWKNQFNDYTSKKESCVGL

Chain of Acetylcholinesterase (P22303 whole entry): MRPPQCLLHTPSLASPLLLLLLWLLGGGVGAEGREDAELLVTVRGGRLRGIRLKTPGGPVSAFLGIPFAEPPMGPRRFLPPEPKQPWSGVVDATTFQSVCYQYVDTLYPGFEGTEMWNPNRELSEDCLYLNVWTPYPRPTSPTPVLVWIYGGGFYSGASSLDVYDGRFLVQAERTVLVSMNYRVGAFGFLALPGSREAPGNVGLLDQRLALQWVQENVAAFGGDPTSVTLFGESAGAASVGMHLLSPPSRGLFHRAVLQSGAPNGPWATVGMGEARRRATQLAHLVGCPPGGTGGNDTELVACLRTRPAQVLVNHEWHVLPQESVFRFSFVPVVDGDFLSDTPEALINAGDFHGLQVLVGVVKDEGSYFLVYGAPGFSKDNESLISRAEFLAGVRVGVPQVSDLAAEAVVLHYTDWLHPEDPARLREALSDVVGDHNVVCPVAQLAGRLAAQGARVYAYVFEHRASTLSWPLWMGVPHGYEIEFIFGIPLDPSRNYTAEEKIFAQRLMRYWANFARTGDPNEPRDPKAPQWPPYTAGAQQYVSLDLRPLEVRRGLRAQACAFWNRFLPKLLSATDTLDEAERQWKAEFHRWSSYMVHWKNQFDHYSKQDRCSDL

SMILES | Ki (Liver carboxylesterase 1 [1]) [µM] | Ki (Liver carboxylesterase 1 [2]) [µM] | Ki (Liver carboxylesterase 1 [3]) [µM] | Ki (Liver carboxylesterase 1 [4]) [nM] | Ki (Liver carboxylesterase 1 [5]) [µM] | Ki (Acetylcholinesterase) [µM] | Ki (Cocaine esterase) [µM] | Ki (Liver carboxylesterase 1 [6]) [µM] | Ki (Cholinesterase) [µM]
Cc1ccc(C(=O)C(=O)c2ccccc2)cc1C | 0.24 | 0.0044 | 0.0991 | 18.8 | 0.108 | – | – | – | –
CCCCC(=O)C(C)=O | – | – | – | – | > 100 | > 100 | > 100 | 16.9 | > 100
CC1CC(C)(C)CC(=O)C1=O (stereo not drawn) | – | – | – | – | > 100 | > 100 | > 100 | > 100 | > 100
Oc1nc2cc(Cl)c(Cl)cc2nc1O [2,3-DIHYDROXY-6,7-DICHLOROQUINOXALINE] | – | – | – | – | > 100 | > 100 | > 100 | > 100 | > 100
O=C(C(=O)c1ccc(Br)cc1)c1ccc(Br)cc1 | 0.025 | 0.00017 | – | 0.029 | 0.0041 | – | – | – | –
CC1NC(=O)C(=O)OC1C (stereo not drawn) | – | – | – | – | > 100 | > 100 | > 100 | > 100 | > 100
CC1CCC(=O)C1=O (stereo not drawn) | – | – | – | – | 15.7 | > 100 | > 100 | > 100 | > 100
O=C(C(=O)c1ccc(Cl)cc1)c1ccccc1 | 0.0525 | 0.0017 | 0.0474 | 5.4 | 0.0239 | – | – | – | –
CC(=O)C(C)=O [BUTANEDIONE] | – | – | – | – | > 100 | > 100 | > 100 | > 100 | > 100
CC1CCCC(=O)C1=O (stereo not drawn) | – | – | – | – | > 100 | > 100 | > 100 | > 100 | > 100
O=C(CC(=O)c1ccccc1)c1ccccc1 [DIBENZOYLMETHANE] | – | – | – | – | 3.95 | > 100 | > 100 | 26 | > 100
O=C1CCCCC1=O | – | – | – | – | > 100 | > 100 | > 100 | > 100 | > 100
CC(C)(C)C1=CC(=O)C(=O)C(C(C)(C)C)=C1 | – | – | – | – | 0.736 | > 100 | 1.35 | 0.0886 | > 100
CN(C)c1ccc(C(O)C(=O)c2ccccc2)cc1 (stereo not drawn) | – | – | – | – | > 100 | > 100 | > 100 | > 100 | > 100
COC(OC)(C(=O)c1ccccc1)c1ccccc1 | – | – | – | – | > 100 | > 100 | > 100 | 15.3 | > 100
O=C1C(Cl)=C(Cl)C(=O)C(Cl)=C1Cl [CHLORANIL] | – | – | – | – | 0.0548 | 0.163 | – | 0.0839 | 0.268
CC1C(=O)CCC1=O | – | – | – | – | > 100 | > 100 | > 100 | > 100 | > 100
CC1C(=O)CCCC1=O | – | – | – | – | > 100 | > 100 | > 100 | > 100 | > 100

Source: ChEMBL document CHEMBL1143603, “Identification and characterization of novel benzil (diphenylethane-1,2-dione) analogues as inhibitors of mammalian carboxylesterases” (J Med Chem, 2005)
